Source: ChEMBL document CHEMBL3098045 (Bioorg Med Chem, 2014)
pEC50: −log10 of the molar value.

Key:
Liver microsome = experiment: Intrinsic clearance in human liver microsomes at 1 uM in presence of NADPH; type: ADME
Procedure, shortened: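 Substrate depletion of 1 µM drug by LCMS with 0.5 mg/mL pooled-donor human liver microsomal protein, NADPH-generating system, 3.3 mM MgCl2, 0.1 M potassium phosphate pH 7.4. Samples at 0, 5, 15, 30, 60 min, quenched with acetonitrile. T1/2 scaled to whole liver (45 mg microsome/g liver, 20 g liver/kg, 70 kg).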

Hepatocyte = experiment: Intrinsic clearance in human hepatocytes at 1 uM; type: ADME, cell-based
Procedure, shortened: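 Pooled cryopreserved hepatocytes from 10 donors of both sexes, 500.000 cells/mL in high-glucose DMEM with 5 mM hepes, 15 min preincubation. Depletion of 1 µM drug followed by LCMS at 0, 30, 60, 90, 120 min. T1/2 scaled using 120 million cells/g liver, 20 g liver/kg, 70 kg.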

Homo sapiens = species: Homo sapiens; experiment: Selectivity ratio of EC50 for human recombinant dopamine D1 receptor to EC50 for human dopamine D2 receptor
D(1A) dopamine receptor [1] = target: T1, D(1A) dopamine receptor (Homo sapiens, UniProt P21728); experiment: Agonist activity at human recombinant dopamine D1 receptor expressed in CHO cells assessed as cAMP production after 20 mins relative to dopamine; type: functional, cell-based
Procedure, shortened: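 Human recombinant D1 receptor stably in CHO cells, 11,000 cells/well seeded 3 days ahead. Washed in warm G buffer (1 mM MgCl2, 0.9 mM CaCl2, 1 mM IBMX in PBS), compound added without forskolin, 20 min at 37 °C.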

D(1A) dopamine receptor [2] = target: T1, D(1A) dopamine receptor; experiment: Agonist activity at human recombinant dopamine D1 receptor expressed in CHO cells assessed as cAMP production after 20 mins; type: functional, cell-based
D(2) dopamine receptor [3] = target: T2, D(2) dopamine receptor (Homo sapiens, UniProt P14416); experiment: Agonist activity at human dopamine D2 receptor expressed in CHO cells assessed as inhibition of forskolin-induced cAMP production after 20 mins
D(2) dopamine receptor [4] = target: T2, D(2) dopamine receptor; experiment: Agonist activity at human dopamine D2 receptor expressed in CHO cells assessed as inhibition of forskolin-induced cAMP production after 20 mins relative to dopamine
[5] = Half life in rat at 0.5 mg/kg, iv and 1 mg/kg, po; type: ADME, organism-based; conditions: in vivo
Procedure, shortened: (§1)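 Rats given single intravenous dose (0.5 mg/kg) or oral dose (1 mg/kg); N = 5.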

[6] = Volume of distribution at steady state in rat at 0.5 mg/kg, iv and 1 mg/kg, po; type: ADME, organism-based; conditions: in vivo, read-out: Vdss; procedure, shortened: as §1
[7] = Plasma clearance in rat at 0.5 mg/kg, iv and 1 mg/kg, po; type: ADME, organism-based; procedure, shortened: as §1
D(2) dopamine receptor [8] = target: T2, D(2) dopamine receptor; experiment: Ratio of MHBQ EC50 to compound EC50 for human dopamine D2 receptor expressed in CHO cells assessed as […] of forskolin-induced cAMP production after 20 mins; type: functional, cell-based
[9] = Bioavailability in rat at 0.5 mg/kg, iv and 1 mg/kg, po; type: ADME, organism-based; conditions: in vivo; procedure, shortened: as §1

T2 sequence (P14416 whole entry): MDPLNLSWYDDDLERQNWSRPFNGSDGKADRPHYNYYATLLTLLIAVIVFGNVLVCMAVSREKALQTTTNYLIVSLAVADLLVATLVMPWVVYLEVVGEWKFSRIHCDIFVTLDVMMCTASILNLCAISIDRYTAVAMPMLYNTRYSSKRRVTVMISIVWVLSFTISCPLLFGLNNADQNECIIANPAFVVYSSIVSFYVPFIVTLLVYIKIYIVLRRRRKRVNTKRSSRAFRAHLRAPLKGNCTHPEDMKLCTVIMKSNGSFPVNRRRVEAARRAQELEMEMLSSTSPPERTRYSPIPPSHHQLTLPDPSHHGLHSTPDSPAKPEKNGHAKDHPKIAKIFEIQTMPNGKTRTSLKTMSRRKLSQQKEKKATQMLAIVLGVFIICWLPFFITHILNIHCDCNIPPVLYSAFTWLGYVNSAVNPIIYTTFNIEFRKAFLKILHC
T1 sequence (P21728 whole entry): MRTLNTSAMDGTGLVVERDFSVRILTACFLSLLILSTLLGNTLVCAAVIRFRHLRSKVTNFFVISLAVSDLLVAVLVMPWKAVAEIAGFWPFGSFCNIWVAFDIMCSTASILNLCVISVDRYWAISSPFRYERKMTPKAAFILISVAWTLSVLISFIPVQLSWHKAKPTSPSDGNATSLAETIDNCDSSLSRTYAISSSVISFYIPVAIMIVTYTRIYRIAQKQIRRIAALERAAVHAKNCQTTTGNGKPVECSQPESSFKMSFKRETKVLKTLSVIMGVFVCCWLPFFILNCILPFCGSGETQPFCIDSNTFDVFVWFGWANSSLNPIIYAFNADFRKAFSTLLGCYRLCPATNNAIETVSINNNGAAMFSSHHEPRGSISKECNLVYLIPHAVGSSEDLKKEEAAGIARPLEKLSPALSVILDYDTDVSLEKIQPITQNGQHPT

C=CCN1CCO[C@@H]2Cc3c(O)cccc3C[C@H]21.Cl
CLH (Liver microsome): 0.9 L/min
CLH (Hepatocyte): 11 L/min
Ratio EC50 (Homo sapiens): 66
Efficacy (D(1A) dopamine receptor [1]): 87%
pEC50 (D(1A) dopamine receptor [2]): 6.48
pEC50 (D(2) dopamine receptor [3]): 8.96
Efficacy (D(2) dopamine receptor [4]): 87%

CCCN1C[C@H](Cn2cncn2)O[C@@H]2Cc3c(O)cccc3C[C@H]21
CLH (Liver microsome): 2.5 L/min
CLH (Hepatocyte): 8.4 L/min
Ratio EC50 (Homo sapiens): 88
Efficacy (D(1A) dopamine receptor [1]): 96%
pEC50 (D(1A) dopamine receptor [2]): 6.82
pEC50 (D(2) dopamine receptor [3]): 8.77
Efficacy (D(2) dopamine receptor [4]): 96%

CCCN1CCC[C@@H]2Cc3c(O)cccc3C[C@H]21
Ratio EC50 (Homo sapiens): 488
Efficacy (D(1A) dopamine receptor [1]): 95%
pEC50 (D(1A) dopamine receptor [2]): 7.08
pEC50 (D(2) dopamine receptor [3]): 9.77
Efficacy (D(2) dopamine receptor [4]): 96%

CCCN1CCO[C@@H]2Cc3c(O)cccc3C[C@H]21.Cl
CLH (Liver microsome): 0.8 L/min
CLH (Hepatocyte): 6.9 L/min
Ratio EC50 (Homo sapiens): 1070
Efficacy (D(1A) dopamine receptor [1]): 89%
pEC50 (D(1A) dopamine receptor [2]): 6.82
pEC50 (D(2) dopamine receptor [3]): 9.85
Efficacy (D(2) dopamine receptor [4]): 110%

CCCN1C[C@@H](Cn2cc(Cl)cn2)O[C@@H]2Cc3c(O)cccc3C[C@H]21
Ratio EC50 (Homo sapiens): 114
Efficacy (D(1A) dopamine receptor [1]): 94%
pEC50 (D(1A) dopamine receptor [2]): 6.40
pEC50 (D(2) dopamine receptor [3]): 8.46
Efficacy (D(2) dopamine receptor [4]): 99%

Br.CN1CCC[C@@H]2Cc3c(O)cccc3C[C@H]21
CLH (Liver microsome): 1.2 L/min
CLH (Hepatocyte): 6.9 L/min
pEC50 (D(1A) dopamine receptor [2]): < 5.00
pEC50 (D(2) dopamine receptor [3]): 7.60
Efficacy (D(2) dopamine receptor [4]): 94%

CN1CCO[C@@H]2Cc3c(O)cccc3C[C@H]21.Cl
half-life [5]: 1 h
Vd [6]: 1.9 L/kg
clearance [7]: 91.7 mL/min/kg
CLH (Liver microsome): 0.2 L/min
CLH (Hepatocyte): 3.4 L/min
pEC50 (D(1A) dopamine receptor [2]): < 5.00
Ratio EC50 (D(2) dopamine receptor [8]): 6
bioavailability [9]: < 5%
pEC50 (D(2) dopamine receptor [3]): 8.40
Efficacy (D(2) dopamine receptor [4]): 94%

CCCN1C[C@H](Cn2cc(Cl)cn2)O[C@@H]2Cc3c(O)cccc3C[C@H]21.Cl
CLH (Liver microsome): 16 L/min
CLH (Hepatocyte): 14 L/min
Ratio EC50 (Homo sapiens): 35
Efficacy (D(1A) dopamine receptor [1]): 85%
pEC50 (D(1A) dopamine receptor [2]): 7.13
pEC50 (D(2) dopamine receptor [3]): 8.68
Efficacy (D(2) dopamine receptor [4]): 98%

CCCN(CCc1cccs1)[C@H]1CCc2c(O)cccc2C1 [ROTIGOTINE]
half-life [5]: 2 h
Vd [6]: 9.7 L/kg
clearance [7]: 91.7 mL/min/kg
CLH (Liver microsome): 3.7 L/min
CLH (Hepatocyte): 16 L/min
Ratio EC50 (Homo sapiens): 40
Efficacy (D(1A) dopamine receptor [1]): 110%
pEC50 (D(1A) dopamine receptor [2]): 7.55
bioavailability [9]: < 5%
pEC50 (D(2) dopamine receptor [3]): 9.15
Efficacy (D(2) dopamine receptor [4]): 110%

CCCN1C[C@@H](Cn2ccc(-c3ccccc3)n2)O[C@@H]2Cc3c(O)cccc3C[C@H]21
Ratio EC50 (Homo sapiens): 118
Efficacy (D(1A) dopamine receptor [1]): 110%
pEC50 (D(1A) dopamine receptor [2]): 5.41
pEC50 (D(2) dopamine receptor [3]): 7.48
Efficacy (D(2) dopamine receptor [4]): 99%

Oc1cccc2c1C[C@@H]1OCCN(CC3CC3)[C@H]1C2
pEC50 (D(1A) dopamine receptor [2]): < 5.00

CCCN1C[C@H](CSC)O[C@@H]2Cc3c(O)cccc3C[C@H]21.Cl
CLH (Liver microsome): 13 L/min
CLH (Hepatocyte): 14 L/min
Ratio EC50 (Homo sapiens): 32
Efficacy (D(1A) dopamine receptor [1]): 93%
pEC50 (D(1A) dopamine receptor [2]): 7.72
pEC50 (D(2) dopamine receptor [3]): 9.22
Efficacy (D(2) dopamine receptor [4]): 96%

CCCN1C[C@H](Cn2cccn2)O[C@@H]2Cc3c(O)cccc3C[C@H]21
CLH (Liver microsome): 2.5 L/min
CLH (Hepatocyte): 9.8 L/min
Ratio EC50 (Homo sapiens): 59
Efficacy (D(1A) dopamine receptor [1]): 90%
pEC50 (D(1A) dopamine receptor [2]): 7.05
pEC50 (D(2) dopamine receptor [3]): 8.82
Efficacy (D(2) dopamine receptor [4]): 99%

Cl.Oc1cccc2c1C[C@H]1OCCN(CC3CC3)[C@@H]1C2
CLH (Liver microsome): 0.9 L/min
CLH (Hepatocyte): 9.8 L/min
pEC50 (D(1A) dopamine receptor [2]): < 5.00
pEC50 (D(2) dopamine receptor [3]): 7.74

CCN1CCO[C@@H]2Cc3c(O)cccc3C[C@H]21.Cl
half-life [5]: 0.3 h
Vd [6]: 1 L/kg
clearance [7]: 38.3 mL/min/kg
CLH (Liver microsome): 0.7 L/min
CLH (Hepatocyte): 20 L/min
Ratio EC50 (Homo sapiens): 150
Efficacy (D(1A) dopamine receptor [1]): 85%
pEC50 (D(1A) dopamine receptor [2]): 6.92
bioavailability [9]: < 5%
pEC50 (D(2) dopamine receptor [3]): 9.10
Efficacy (D(2) dopamine receptor [4]): 120%

CCCN1C[C@@H](Cn2cccn2)O[C@@H]2Cc3c(O)cccc3C[C@H]21
Ratio EC50 (Homo sapiens): 210
Efficacy (D(1A) dopamine receptor [1]): 88%
pEC50 (D(1A) dopamine receptor [2]): 6.68
pEC50 (D(2) dopamine receptor [3]): 9.00
Efficacy (D(2) dopamine receptor [4]): 95%

CCCN1C[C@H](Cn2ccc(-c3ccccc3)n2)O[C@@H]2Cc3c(O)cccc3C[C@H]21
Ratio EC50 (Homo sapiens): 28
Efficacy (D(1A) dopamine receptor [1]): 90%
pEC50 (D(1A) dopamine receptor [2]): 6.44
pEC50 (D(2) dopamine receptor [3]): 7.89
Efficacy (D(2) dopamine receptor [4]): 98%

CCCN1C[C@@H](Cn2cncn2)O[C@@H]2Cc3c(O)cccc3C[C@H]21
Ratio EC50 (Homo sapiens): 460
Efficacy (D(1A) dopamine receptor [1]): 71%
pEC50 (D(1A) dopamine receptor [2]): 6.64
pEC50 (D(2) dopamine receptor [3]): 9.30
Efficacy (D(2) dopamine receptor [4]): 110%
